Legend:
[1] = Inhibition of GSK3 in rat […] cells assessed as reduction in glucose production after overnight incubation by fluorescence assay; type: cell-based
Method in brief: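 Rat hepatoma H4IIE cells grown in DMEM + 10% FBS, 2 mM L-glutamine and penicillin–streptomycin at 37 °C, 5% CO2, and passaged at 75% confluence. Plated at 100,000 cells/well, attached ~3 h, then PBS-washed and held overnight in glucose- and serum-free DMEM with 20 mM lactate and 2 mM pyruvate. Compounds, diluted in this medium, added overnight. Glucose in medium read with Amplex Red/glucose oxidase (30 min, dark; ex 560/em 615 nm); mean of triplicates.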

[2] = molecular target: Glycogen synthase kinase-3 (Homo sapiens, UniProt P49840+P49841); assay: Inhibition of recombinant human GSK3 using YRRAAVPPSPSLSRHSSPHQ(pS)EDEEE as substrate preincubated for 10 mins followed by [33P-gamma]-ATP addition measured after 30 mins by liquid scintillation counting analysis; type: protein assay
Method in brief: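 Reaction started with 1 µM ATP […] 33P-γ-ATP, run 30 min at 30 °C, and stopped with 3% phosphoric acid. Product captured on P81 paper and read by scintillation counting. IC50 is the mean of triplicates.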

[3] = molecular target: Mitogen-activated protein kinase 13 (Homo sapiens) (UniProt O15264); assay: Inhibition of human SAPK4 at 10 uM relative to control
Mitogen-activated protein kinase 13 (Homo sapiens), sequence (O15264 whole entry): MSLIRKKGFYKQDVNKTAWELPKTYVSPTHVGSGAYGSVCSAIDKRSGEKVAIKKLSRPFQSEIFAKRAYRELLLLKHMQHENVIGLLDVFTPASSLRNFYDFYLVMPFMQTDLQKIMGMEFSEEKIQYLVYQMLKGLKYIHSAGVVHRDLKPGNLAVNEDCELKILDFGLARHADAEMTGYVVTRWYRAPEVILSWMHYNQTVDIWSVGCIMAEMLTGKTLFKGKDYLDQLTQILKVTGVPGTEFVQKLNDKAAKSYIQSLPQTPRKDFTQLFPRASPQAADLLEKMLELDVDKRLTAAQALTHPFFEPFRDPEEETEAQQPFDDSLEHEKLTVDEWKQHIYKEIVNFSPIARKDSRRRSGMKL

[4] = molecular target: Serine/threonine-protein kinase Sgk1 (Homo sapiens) (UniProt O00141); assay: Inhibition of human SGK at 10 uM relative to control
Serine/threonine-protein kinase Sgk1 (Homo sapiens), sequence (O00141 whole entry): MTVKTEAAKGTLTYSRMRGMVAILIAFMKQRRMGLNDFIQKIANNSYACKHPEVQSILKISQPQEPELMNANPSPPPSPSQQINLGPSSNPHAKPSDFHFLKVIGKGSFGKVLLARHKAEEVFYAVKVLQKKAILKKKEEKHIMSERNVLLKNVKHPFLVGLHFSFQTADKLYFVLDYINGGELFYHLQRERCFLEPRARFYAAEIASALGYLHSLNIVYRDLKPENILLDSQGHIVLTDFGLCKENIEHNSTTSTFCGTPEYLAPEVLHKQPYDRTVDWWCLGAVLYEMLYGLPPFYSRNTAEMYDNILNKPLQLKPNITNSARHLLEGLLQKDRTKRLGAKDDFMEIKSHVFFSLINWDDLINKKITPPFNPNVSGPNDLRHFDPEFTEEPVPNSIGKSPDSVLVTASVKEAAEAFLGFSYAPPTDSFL

[5] = molecular target: Mitogen-activated protein kinase 12 (Homo sapiens) (UniProt P53778); assay: Inhibition of human SAPK3 at 10 uM relative to control
[6] = molecular target: Mitogen-activated protein kinase 11 (Homo sapiens) (UniProt Q15759); assay: Inhibition of human SAPK2B at 10 uM relative to control
[7] = molecular target: Mitogen-activated protein kinase 14 (Homo sapiens) (UniProt Q16539); assay: Inhibition of human SAPK2A at 10 uM relative to control
[8] = molecular target: Ribosomal protein S6 kinase alpha-3 (Homo sapiens) (UniProt P51812); assay: Inhibition of human RSK2 at 10 uM relative to control
[9] = molecular target: Rho-associated protein kinase 2 (Homo sapiens) (UniProt O75116); assay: Inhibition of human ROCK-2 at 10 uM relative to control
Rho-associated protein kinase 2 (Homo sapiens), sequence (O75116 whole entry, looked up): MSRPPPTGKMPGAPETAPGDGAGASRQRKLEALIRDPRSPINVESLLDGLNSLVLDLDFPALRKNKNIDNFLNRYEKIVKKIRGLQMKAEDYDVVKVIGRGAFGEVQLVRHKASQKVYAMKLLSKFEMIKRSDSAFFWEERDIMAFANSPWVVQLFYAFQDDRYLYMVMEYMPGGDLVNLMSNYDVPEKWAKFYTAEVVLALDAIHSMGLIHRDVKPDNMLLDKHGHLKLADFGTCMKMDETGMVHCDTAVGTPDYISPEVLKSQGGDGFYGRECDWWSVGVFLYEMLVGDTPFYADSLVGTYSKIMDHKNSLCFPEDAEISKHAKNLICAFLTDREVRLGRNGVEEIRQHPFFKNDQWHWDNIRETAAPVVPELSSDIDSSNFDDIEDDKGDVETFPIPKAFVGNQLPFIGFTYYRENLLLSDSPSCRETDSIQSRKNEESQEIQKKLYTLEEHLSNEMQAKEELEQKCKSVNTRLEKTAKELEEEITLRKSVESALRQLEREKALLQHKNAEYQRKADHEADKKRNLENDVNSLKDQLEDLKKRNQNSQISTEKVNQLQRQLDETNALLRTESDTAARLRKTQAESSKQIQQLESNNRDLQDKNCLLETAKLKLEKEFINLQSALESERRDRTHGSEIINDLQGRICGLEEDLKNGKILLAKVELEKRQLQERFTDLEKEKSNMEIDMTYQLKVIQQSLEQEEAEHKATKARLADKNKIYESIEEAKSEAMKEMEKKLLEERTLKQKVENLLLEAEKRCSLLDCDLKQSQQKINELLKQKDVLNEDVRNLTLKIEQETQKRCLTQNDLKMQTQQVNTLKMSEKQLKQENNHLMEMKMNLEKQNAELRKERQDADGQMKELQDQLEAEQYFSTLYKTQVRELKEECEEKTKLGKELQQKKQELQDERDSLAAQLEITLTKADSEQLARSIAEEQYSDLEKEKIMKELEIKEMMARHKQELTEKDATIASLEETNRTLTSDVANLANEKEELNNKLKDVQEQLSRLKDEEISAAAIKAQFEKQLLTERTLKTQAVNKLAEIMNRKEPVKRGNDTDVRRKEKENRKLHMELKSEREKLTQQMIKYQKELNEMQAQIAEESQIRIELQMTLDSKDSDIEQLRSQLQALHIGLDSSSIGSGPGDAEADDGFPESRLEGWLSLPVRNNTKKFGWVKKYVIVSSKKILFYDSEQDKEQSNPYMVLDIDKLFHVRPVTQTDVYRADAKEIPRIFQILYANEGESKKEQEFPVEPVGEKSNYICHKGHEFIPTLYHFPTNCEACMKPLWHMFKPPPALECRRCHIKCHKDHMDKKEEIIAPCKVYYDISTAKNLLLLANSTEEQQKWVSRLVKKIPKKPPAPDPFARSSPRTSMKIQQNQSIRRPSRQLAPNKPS

[10] = molecular target: MAP kinase-activated protein kinase 5 (Homo sapiens) (UniProt Q8IW41); assay: Inhibition of human PRAK at 10 uM relative to control
[11] = molecular target: Protein kinase C alpha type (Homo sapiens) (UniProt P17252); assay: Inhibition of human PKCalpha at 10 uM relative to control
[12] = molecular target: RAC-alpha serine/threonine-protein kinase (Homo sapiens) (UniProt P31749); assay: Inhibition of human PKBalpha at 10 uM relative to control
[13] = molecular target: Phosphorylase b kinase gamma catalytic chain, liver/testis isoform (Homo sapiens) (UniProt P15735); assay: Inhibition of human PhKgamma2 at 10 uM relative to control
Homo sapiens = species on record: Homo sapiens; assay: Inhibition of human PKA at 10 uM relative to control
[14] = molecular target: Ribosomal protein S6 kinase beta-1 (Homo sapiens) (UniProt P23443); assay: Inhibition of human p70S6K at 10 uM relative to control
Ribosomal protein S6 kinase beta-1 (Homo sapiens), sequence (P23443 whole entry, looked up): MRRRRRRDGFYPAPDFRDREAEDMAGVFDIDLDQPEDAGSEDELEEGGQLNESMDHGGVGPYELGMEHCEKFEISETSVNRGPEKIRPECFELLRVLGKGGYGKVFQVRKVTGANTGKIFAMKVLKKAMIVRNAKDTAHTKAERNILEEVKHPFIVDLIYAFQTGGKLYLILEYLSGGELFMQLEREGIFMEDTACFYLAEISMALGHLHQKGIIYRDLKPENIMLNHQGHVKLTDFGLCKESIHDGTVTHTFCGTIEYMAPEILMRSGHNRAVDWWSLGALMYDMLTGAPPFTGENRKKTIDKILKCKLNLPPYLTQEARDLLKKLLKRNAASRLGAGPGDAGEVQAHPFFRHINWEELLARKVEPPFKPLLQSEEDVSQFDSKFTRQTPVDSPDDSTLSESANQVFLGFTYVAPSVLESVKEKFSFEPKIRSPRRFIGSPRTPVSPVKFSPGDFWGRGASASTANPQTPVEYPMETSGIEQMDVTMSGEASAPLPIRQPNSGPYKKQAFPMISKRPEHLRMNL

[15] = molecular target: Ribosomal protein S6 kinase alpha-5 (Homo sapiens) (UniProt O75582); assay: Inhibition of human MSK1 at 10 uM relative to control
Ribosomal protein S6 kinase alpha-5 (Homo sapiens), sequence (O75582 whole entry, looked up): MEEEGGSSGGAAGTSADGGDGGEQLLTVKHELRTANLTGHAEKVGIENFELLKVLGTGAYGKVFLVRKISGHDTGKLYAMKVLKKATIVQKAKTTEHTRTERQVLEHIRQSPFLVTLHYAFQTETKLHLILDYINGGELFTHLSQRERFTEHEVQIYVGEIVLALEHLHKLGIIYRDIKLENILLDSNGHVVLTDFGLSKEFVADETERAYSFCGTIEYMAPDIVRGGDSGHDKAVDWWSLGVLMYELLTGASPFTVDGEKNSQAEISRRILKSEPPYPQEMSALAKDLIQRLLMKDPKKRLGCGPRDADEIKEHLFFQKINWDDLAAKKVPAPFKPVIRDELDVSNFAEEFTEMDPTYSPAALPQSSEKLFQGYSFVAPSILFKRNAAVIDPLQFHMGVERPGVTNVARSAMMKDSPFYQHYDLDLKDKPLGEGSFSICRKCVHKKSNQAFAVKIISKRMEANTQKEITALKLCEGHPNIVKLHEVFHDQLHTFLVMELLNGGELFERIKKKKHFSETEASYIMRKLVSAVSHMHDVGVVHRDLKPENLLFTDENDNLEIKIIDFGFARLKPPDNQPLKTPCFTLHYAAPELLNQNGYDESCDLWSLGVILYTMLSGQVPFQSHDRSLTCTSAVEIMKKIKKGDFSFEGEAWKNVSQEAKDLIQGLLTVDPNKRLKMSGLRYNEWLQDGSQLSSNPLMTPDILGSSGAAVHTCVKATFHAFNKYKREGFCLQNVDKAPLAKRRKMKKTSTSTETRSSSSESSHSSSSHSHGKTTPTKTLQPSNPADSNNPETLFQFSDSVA

[16] = molecular target: MAP kinase-activated protein kinase 2 (Homo sapiens) (UniProt P49137); assay: Inhibition of human MAPKAP-K2 at 10 uM relative to control
[17] = molecular target: Dual specificity mitogen-activated protein kinase kinase 1 (Homo sapiens) (UniProt Q02750); assay: Inhibition of human MEK1 at 10 uM relative to control
[18] = molecular target: Mitogen-activated protein kinase 1 (Homo sapiens) (UniProt P28482); assay: Inhibition of human MAPK1 at 10 uM relative to control
[19] = molecular target: Tyrosine-protein kinase Lck (Homo sapiens) (UniProt P06239); assay: Inhibition of human LCK at 10 uM relative to control
[20] = molecular target: Glycogen synthase kinase-3 beta (Homo sapiens) (UniProt P49841); assay: Inhibition of human GSK3beta at 10 uM relative to control
Glycogen synthase kinase-3 beta (Homo sapiens), sequence (P49841 whole entry, looked up): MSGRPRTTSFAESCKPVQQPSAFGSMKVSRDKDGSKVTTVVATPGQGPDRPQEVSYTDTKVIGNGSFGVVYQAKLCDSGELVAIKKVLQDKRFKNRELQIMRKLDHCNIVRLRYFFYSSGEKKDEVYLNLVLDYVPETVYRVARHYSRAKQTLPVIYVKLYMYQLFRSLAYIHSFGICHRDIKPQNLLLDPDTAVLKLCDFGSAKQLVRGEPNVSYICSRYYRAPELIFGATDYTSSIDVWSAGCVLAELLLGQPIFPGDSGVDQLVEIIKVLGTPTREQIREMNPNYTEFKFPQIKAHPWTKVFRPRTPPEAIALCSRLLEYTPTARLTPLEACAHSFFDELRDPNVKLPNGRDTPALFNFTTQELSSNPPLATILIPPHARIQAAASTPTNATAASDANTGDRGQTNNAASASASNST

[21] = molecular target: Mitogen-activated protein kinase 8 (Homo sapiens) (UniProt P45983); assay: Inhibition of human JNK1alpha1 at 10 uM relative to control
[22] = molecular target: Glycogen synthase kinase-3 alpha (Homo sapiens) (UniProt P49840); assay: Inhibition of human GSK3alpha at 10 uM relative to control
[23] = molecular target: Casein kinase II (Homo sapiens) (UniProt P67870+P68400+P19784); assay: Inhibition of human CK2 at 10 uM relative to control; type: protein-complex assay
[24] = molecular target: Serine/threonine-protein kinase Chk1 (Homo sapiens) (UniProt O14757); assay: Inhibition of human CHK1 at 10 uM relative to control
Serine/threonine-protein kinase Chk1 (Homo sapiens), sequence (O14757 whole entry): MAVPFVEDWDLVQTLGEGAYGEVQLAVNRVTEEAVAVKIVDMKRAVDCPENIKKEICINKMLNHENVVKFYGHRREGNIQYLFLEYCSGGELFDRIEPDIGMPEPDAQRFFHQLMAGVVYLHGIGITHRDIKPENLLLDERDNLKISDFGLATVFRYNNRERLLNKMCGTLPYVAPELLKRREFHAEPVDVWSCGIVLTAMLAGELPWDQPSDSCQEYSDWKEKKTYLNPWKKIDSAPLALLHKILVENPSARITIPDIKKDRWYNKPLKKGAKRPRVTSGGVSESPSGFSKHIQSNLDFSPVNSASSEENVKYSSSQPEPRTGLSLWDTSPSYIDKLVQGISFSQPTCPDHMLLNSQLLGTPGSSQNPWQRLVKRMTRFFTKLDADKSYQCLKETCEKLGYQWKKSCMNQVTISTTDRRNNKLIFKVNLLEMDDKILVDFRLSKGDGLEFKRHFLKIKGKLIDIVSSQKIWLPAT

[25] = molecular target: CDK2/Cyclin A2 (Homo sapiens) (UniProt P24941+P20248); assay: Inhibition of human CDK2/cyclinA at 10 uM relative to control; type: protein-complex assay
[26] = molecular target: Cyclin-dependent kinase 5/CDK5 activator 1 (Homo sapiens) (UniProt Q00535+Q15078); assay: Inhibition of human CDK5/p25 at 10 uM relative to control; type: protein-complex assay
[27] = molecular target: 5'-AMP-activated protein kinase catalytic subunit alpha-1 (Homo sapiens) (UniProt Q13131); assay: Inhibition of human AMPKalpha1 at 10 uM relative to control
5'-AMP-activated protein kinase catalytic subunit alpha-1 (Homo sapiens), sequence (Q13131 whole entry, looked up): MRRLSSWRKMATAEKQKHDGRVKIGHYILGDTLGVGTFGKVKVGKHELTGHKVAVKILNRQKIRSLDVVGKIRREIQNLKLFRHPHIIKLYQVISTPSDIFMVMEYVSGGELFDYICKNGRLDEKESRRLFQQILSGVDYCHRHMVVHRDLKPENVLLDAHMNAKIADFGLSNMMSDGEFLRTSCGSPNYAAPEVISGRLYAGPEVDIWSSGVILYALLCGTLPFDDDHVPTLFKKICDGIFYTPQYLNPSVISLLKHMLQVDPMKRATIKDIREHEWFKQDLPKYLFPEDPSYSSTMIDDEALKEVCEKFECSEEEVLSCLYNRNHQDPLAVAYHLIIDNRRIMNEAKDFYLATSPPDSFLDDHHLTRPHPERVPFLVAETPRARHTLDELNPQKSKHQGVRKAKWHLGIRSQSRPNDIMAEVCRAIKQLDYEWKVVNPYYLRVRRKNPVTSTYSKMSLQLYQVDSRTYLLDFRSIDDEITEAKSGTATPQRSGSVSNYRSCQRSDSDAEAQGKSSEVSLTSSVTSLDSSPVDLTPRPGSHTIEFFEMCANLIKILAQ

[28] = Solubility of the compound in water; type: physicochemical
[29] = Ratio of drug level from brain to plasma in ICR mouse at 30 mg/kg, iv measured at 0.75 hrs; type: ADME, organism-based; set-up: dose 30 mg/kg, route intravenous; details: read-out: BPR
Method in brief: (§1)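 ICR mice, n = 3, given a single iv dose of 30 mg/kg. Plasma (ng/ml) and brain (ng/g) concentrations measured by LC/MS/MS at 0.25 and 0.75 h. Brain/plasma ratio taken from these paired values.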

[30] = Ratio of drug level from brain to plasma in ICR mouse at 30 mg/kg, iv measured at 0.25 hrs; type: ADME, organism-based; set-up: dose 30 mg/kg, route intravenous; details: read-out: BPR; method in brief: as §1
[31] = Drug uptake in ICR mouse brain at 30 mg/kg, iv measured at 0.75 hrs by LC/MS/MS analysis; type: ADME, organism-based; set-up: dose 30 mg/kg, route intravenous; details: read-out: Drug uptake; method in brief: as §1
[32] = Drug uptake in ICR mouse brain at 30 mg/kg, iv measured at 0.25 hrs by LC/MS/MS analysis; type: ADME, organism-based; set-up: dose 30 mg/kg, route intravenous; details: read-out: Drug uptake; method in brief: as §1
[33] = Plasma concentration in ICR mouse at 30 mg/kg, iv measured at 0.25 hrs by LC/MS/MS analysis; type: ADME, organism-based; set-up: dose 30 mg/kg, route intravenous; method in brief: as §1
[34] = Plasma concentration in ICR mouse at 30 mg/kg, iv measured at 0.75 hrs by LC/MS/MS analysis; type: ADME, organism-based; set-up: dose 30 mg/kg, route intravenous; method in brief: as §1
[35] = Oral bioavailability in rat at 5 mg/kg by LC/MS/MS analysis; type: ADME, organism-based; details: in vivo
Method in brief: (§2)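 Rat PK, n = 3 animals; iv dose 3 mg/kg, oral dose 5 mg/kg. Plasma levels quantified by LC/MS/MS after dosing. Derived parameters: AUC0–inf, clearance, elimination half-life and oral bioavailability (F).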

[36] = Elimination half life in rat at 3 mg/kg, iv by LC/MS/MS analysis; type: ADME, organism-based; set-up: dose 3 mg/kg, route intravenous; details: in vivo, read-out: beta t1/2 (converted); method in brief: as §2
[37] = Elimination half life in rat at 5 mg/kg, po by LC/MS/MS analysis; type: ADME, organism-based; set-up: dose 5 mg/kg, route oral; details: in vivo, read-out: beta t1/2 (converted); method in brief: as §2
[38] = AUC (0 to infinity) in rat at 5 mg/kg, po by LC/MS/MS analysis; type: ADME, organism-based; set-up: time infinity, dose 5 mg/kg, route oral; details: plasma
Method in brief: (§3)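 Rat pharmacokinetics with n = 3 per group. Compound given iv at 3 mg/kg or po at 5 mg/kg. Concentrations were measured by LC/MS/MS after administration. AUC0–inf is the area under the concentration–time curve. Clearance, elimination half-life and bioavailability were derived in the same study.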

[39] = Clearance in rat at 3 mg/kg, iv by LC/MS/MS analysis; type: ADME, organism-based; set-up: dose 3 mg/kg, route intravenous; details: in vivo; method in brief: as §2
[40] = AUC (0 to infinity) in rat at 3 mg/kg, iv by LC/MS/MS analysis; type: ADME, organism-based; set-up: time infinity, dose 3 mg/kg, route intravenous; details: plasma; method in brief: as §3
[41] = molecular target: 3-phosphoinositide-dependent protein kinase 1 (Homo sapiens) (UniProt O15530); assay: Inhibition of human PDK1 at 10 uM relative to control

SMILES: COc1cc(CCCNc2cc(C)cn3c(=O)[nH]nc23)ccn1.Cl
- EC50 [1]: 9110 nM
- IC50 [2]: 641 nM

SMILES: COc1ccc(CCC(=O)Nc2cccn3c(=O)[nH]nc23)cc1
- IC50 [2]: > 50000 nM

SMILES: Cc1cc(NCCCc2ccc(N)cc2)c2n[nH]c(=O)n2c1.Cl
- EC50 [1]: 18400 nM
- IC50 [2]: 1010 nM

SMILES: Cl.Nc1cc(CCCNc2cc(Cl)cn3c(=O)[nH]nc23)ccn1
- EC50 [1]: 2360 nM
- IC50 [2]: 249 nM

SMILES: COc1ccc(OCCNc2cc(C)cn3c(=O)[nH]nc23)cc1
- IC50 [2]: 7010 nM

SMILES: Cl.O=c1[nH]nc2c(NCCCc3cccc(OCCN4CCOCC4)c3)cc(Cl)cn12
- EC50 [1]: 3840 nM
- IC50 [2]: 247 nM

SMILES: Cc1cc(NCCCn2ccnc2)c2n[nH]c(=O)n2c1.Cl
- EC50 [1]: 13300 nM
- IC50 [2]: 1360 nM

SMILES: Cc1cc(NCCCc2cccnc2)c2n[nH]c(=O)n2c1.Cl
- EC50 [1]: 5440 nM
- IC50 [2]: 354 nM

SMILES: Cc1cc(CCCNc2cc(Cl)cn3c(=O)[nH]nc23)ccn1.Cl
- EC50 [1]: 7030 nM
- IC50 [2]: 818 nM

SMILES: Cl.O=c1[nH]nc2c(NCCCc3ccnc(Cl)c3)cc(Cl)cn12
- EC50 [1]: 2630 nM
- IC50 [2]: 199 nM

SMILES: Cc1cc(NCCCN2CCNCC2)c2n[nH]c(=O)n2c1.Cl
- IC50 [2]: > 50000 nM

SMILES: Cl.O=c1[nH]nc2c(NCCCc3cccnc3)cc(Cl)cn12
- EC50 [1]: 1680 nM
- IC50 [2]: 520 nM

SMILES: Nc1cccn2c(=O)[nH]nc12
- IC50 [2]: > 50000 nM

SMILES: Cc1cc(NCCCc2ccnc(Cl)c2)c2n[nH]c(=O)n2c1.Cl
- EC50 [1]: 12100 nM
- IC50 [2]: 774 nM

SMILES: COc1ccc(OCCn2nc3c(N)cccn3c2=O)cc1
- IC50 [2]: > 50000 nM

SMILES: COc1ccc(OCCNc2cccn3c(=O)[nH]nc23)cc1
- IC50 [2]: 13000 nM

SMILES: Cc1cc(NCCCc2ccncc2)c2n[nH]c(=O)n2c1.Cl
- EC50 [1]: 6230 nM
- IC50 [2]: 607 nM

SMILES: Cl.O=c1[nH]nc2c(NCCCc3ccncc3)cc(Cl)cn12
- inhibition [3]: 2%
- inhibition [4]: 22%
- inhibition [5]: 5%
- inhibition [6]: 1%
- inhibition [7]: -1%
- inhibition [8]: 34%
- inhibition [9]: 27%
- inhibition [10]: 14%
- inhibition [11]: 18%
- inhibition [12]: 12%
- inhibition [13]: 25%
- inhibition (Homo sapiens): 0%
- inhibition [14]: 14%
- inhibition [15]: 9%
- inhibition [16]: 19%
- inhibition [17]: 9%
- inhibition [18]: 15%
- inhibition [19]: 19%
- inhibition [20]: 90%
- inhibition [21]: 9%
- inhibition [22]: 99%
- inhibition [23]: 5%
- inhibition [24]: 21%
- inhibition [25]: 54%
- inhibition [26]: 53%
- inhibition [27]: -1%
- solubility [28]: > 10000 µg/mL
- Kp at 0.75 h [29]: 0.1
- Kp at 0.25 h [30]: 0.34
- concentration at 0.75 h [31]: 107 ng/g
- concentration at 0.25 h [32]: 214 ng/g
- concentration at 0.25 h [33]: 634 ng/mL
- concentration at 0.75 h [34]: 1050 ng/mL
- bioavailability [35]: 83%
- half-life [36]: 24 min
- half-life [37]: 72 min
- AUC(0-inf) [38]: 3460 ng·h/mL
- clearance [39]: 20 mL/min/kg
- AUC(0-inf) [40]: 2490 ng·h/mL
- EC50 [1]: 1780 nM
- IC50 [2]: 111 nM
- inhibition [41]: 10%

SMILES: COc1cccc(CCCNc2cc(Cl)cn3c(=O)[nH]nc23)c1
- EC50 [1]: 2710 nM
- IC50 [2]: 190 nM

SMILES: Cc1cc(NCCCc2ccc(C)nc2)c2n[nH]c(=O)n2c1.Cl
- EC50 [1]: 1250 nM
- IC50 [2]: 309 nM

SMILES: Cc1cc(N(C)CCCc2ccccn2)c2n[nH]c(=O)n2c1.Cl
- IC50 [2]: 50000 nM

SMILES: Cc1ccc(CCCNc2cc(Cl)cn3c(=O)[nH]nc23)cn1.Cl
- EC50 [1]: 2740 nM
- IC50 [2]: 342 nM

SMILES: Cc1cc(NCCCc2ccccn2)c2n[nH]c(=O)n2c1.Cl
- EC50 [1]: 21100 nM
- IC50 [2]: 1200 nM
